# Columns and labels:
# Mus musculus [1] = experiment: Subacute toxicity in ICR mouse assessed as weight change in liver at 100 to 1000 mg/kg, administered once a day via oral gavage for 14 days; assay type: organism-based; details: in vivo, 336 h
# In short: (§1)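 ICR mice, 22−25 g, 5 per sex per group, gavaged daily for 14 days at 100, 500 or 1000 mg/kg in 30% PEG400/30% Tween 20/20% corn oil/20% water, with a vehicle control group. Observed daily for body weight change, skin and fur, inflammation and necrosis. Animals anesthetized on day 15; organ weights (liver, kidney) taken. Serum SGOT/SGPT compared with controls.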
# [2] = AUClast in Beagle dog at 150 mg/kg, administered via oral gavage measured up to 24 hrs post dose by LC/MS/MS analysis; assay type: ADME, organism-based, Canis lupus familiaris; design: dose 150 mg/kg, time < 24 hr, route oral; details: in vivo
# In short: (§2)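 Beagle dogs, 3 per sex, given a single oral gavage dose of 150 mg/kg in 20% w/v hydroxypropyl-β-cyclodextrin in water, 2.5 mL/kg. K2EDTA blood taken by venipuncture at 0.5, 0.75, 1, 2, 4, 6, 8, 12 and 24 h. Plasma extracted with ice-cold acetonitrile, then LC/MS/MS in positive MRM mode with zolpidem as internal standard. Noncompartmental analysis; mean ± SD.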
# Canis familiaris = experiment: Toxicity in Beagle dog at 150 mg/kg, administered via oral gavage measured up to 24 hrs post dose; assay type: organism-based, Canis lupus familiaris; details: in vivo
# In short: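 Six Beagle dogs (three male, three female) given one oral gavage dose of 150 mg/kg in 20% w/v hydroxypropyl-β-cyclodextrin in water. Animals watched for clinical symptoms and adverse events while plasma was sampled over 24 h.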
# [3] = Cmax in Beagle dog at 150 mg/kg, administered via oral gavage measured up to 24 hrs post dose by LC/MS/MS analysis; assay type: ADME, organism-based, Canis lupus familiaris; design: dose 150 mg/kg, route oral; details: in vivo; in short: as §2
# [4] = Acute toxicity in ICR mouse administered as a single dose via oral gavage and observed over 14 days; details: in vivo
# [5] = Drug metabolism in human HuH7 cells assessed as carboxylesterase-mediated (S)-isopropyl 2-((S)-(((2R,3R,4R,5R)-5-(4-amino-2-oxopyrimidin-1(2H)-yl)-4-fluoro-3-hydroxy-4-methyltetrahydrofuran-2-yl)methoxy)(phenoxy)phosphoryloxy)propanoate metabolite formation at 50 uM after 48 hrs by LC/MS/MS analysis; assay type: ADME; details: cell-based
# In short: (§3)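 Huh-7 cells plated at 0.35 million/mL in DMEM with 10% FBS (about 1 million per well at dosing) and grown 18 h. At each time point cells were washed with cold saline and lysed in methanol with internal standard. Semiquantified by LC/MS/MS MRM as Δ mean peak-area ratio relative to t0.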
# Liver carboxylesterase 1 = target: T1, Liver carboxylesterase 1 (Homo sapiens, UniProt P23141); experiment: Drug metabolism in human HuH7 cells assessed as carboxylesterase 1-mediated (S)-2-((R)-(((2R,3R,4R,5R)-5-(4-butyramido-2-oxopyrimidin-1(2H)-yl)-4-fluoro-3-hydroxy-4-methyltetrahydrofuran-2-yl)methoxy)(hydroxy)phosphorylamino)propanoic acid metabolite formation at 50 uM after 24 hrs by LC/MS/MS analysis; assay type: ADME, cell-based; in short: as §3
# T1 sequence (P23141 whole entry): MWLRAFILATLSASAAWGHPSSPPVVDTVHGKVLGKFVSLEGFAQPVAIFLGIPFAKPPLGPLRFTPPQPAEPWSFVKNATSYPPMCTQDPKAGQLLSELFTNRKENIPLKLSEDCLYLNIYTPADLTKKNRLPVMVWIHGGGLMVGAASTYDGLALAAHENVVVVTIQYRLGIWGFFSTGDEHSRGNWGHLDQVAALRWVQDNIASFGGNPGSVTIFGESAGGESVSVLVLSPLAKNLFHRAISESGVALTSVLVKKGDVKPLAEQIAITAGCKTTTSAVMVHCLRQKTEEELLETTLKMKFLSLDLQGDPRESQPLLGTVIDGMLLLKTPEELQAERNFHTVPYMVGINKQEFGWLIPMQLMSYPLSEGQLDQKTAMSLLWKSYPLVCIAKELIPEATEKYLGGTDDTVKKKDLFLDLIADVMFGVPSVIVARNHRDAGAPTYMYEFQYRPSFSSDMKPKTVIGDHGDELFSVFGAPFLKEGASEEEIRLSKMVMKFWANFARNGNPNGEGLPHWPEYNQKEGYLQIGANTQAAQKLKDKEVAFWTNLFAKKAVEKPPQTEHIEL
# Huh-7 = experiment: Cytotoxicity against human HuH7 cells assessed as reduction in cell viability up to 100 uM after 72 hrs by Cell Titer-Fluor Cell assay; assay type: cell-based; details: huh-7, 72 h
# In short: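 Huh7 cells carrying HCV genotype 1b replicon, 8000 per well, in duplicate 3-fold dilution series with 0.5% DMSO final; 72 h at 37 °C, 5% CO2. Viability read by Cell Titer-Fluor fluorescence after 5 min; replicon inhibition read by Bright-Glo luciferase luminescence in the same wells. EC50 and CC50 come from curve fitting.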
# [6] = AUC (0 to infinity) in Beagle dog at 150 mg/kg, administered via oral gavage measured up to 24 hrs post dose by LC/MS/MS analysis; assay type: ADME, organism-based, Canis lupus familiaris; design: dose 150 mg/kg, route oral, time infinity; details: in vivo; in short: as §2
# Mus musculus [7] = experiment: Subacute toxicity in ICR mouse assessed as effect on glomerulus at 100 to 1000 mg/kg, administered once a day via oral gavage for 14 days by hematoxylin/eosin-staining based microscopic analysis; assay type: organism-based; details: in vivo, 336 h
# In short: (§4)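 Same 14-day daily oral gavage design as the subacute study (ICR mice, 5 per sex per group, 100/500/1000 mg/kg or vehicle). Liver and kidney taken after anesthesia on day 15, processed routinely, cut as 5 μm paraffin sections, stained with hematoxylin and eosin and examined microscopically.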
# [8] = Drug metabolism in human HuH7 cells assessed as carboxylesterase-mediated (S)-2-((S)-(((2R,3R,4R,5R)-5-(4-amino-2-oxopyrimidin-1(2H)-yl)-4-fluoro-3-hydroxy-4-methyltetrahydrofuran-2-yl)methoxy)(hydroxy)phosphoryloxy)propanoic acid metabolite formation at 50 uM after 24 hrs by LC/MS/MS analysis; assay type: ADME, cell-based; in short: as §3
# Mus musculus [9] = experiment: Subacute toxicity in ICR mouse assessed as clinical signs of toxicity at 100 to 1000 mg/kg, administered once a day via oral gavage for 14 days; assay type: organism-based; details: in vivo, 336 h; in short: as §1
# Mus musculus [10] = experiment: Subacute toxicity in ICR mouse assessed as effect on tubules at 100 to 1000 mg/kg, administered once a day via oral gavage for 14 days by hematoxylin/eosin-staining based microscopic analysis; assay type: organism-based; details: in vivo, 336 h; in short: as §4
# Mus musculus [11] = experiment: Acute toxicity in ICR mouse assessed as mortality at 150 to 1800 mg/kg, administered via oral gavage measured once a day over 14 days; assay type: organism-based; details: in vivo, 336 h
# In short: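 ICR mice, 22−25 g, 5 per sex per group. Single oral gavage at 150, 500, 1200 or 1800 mg/kg in vehicle of 30% PEG400/30% Tween 20/20% corn oil/20% water, with a vehicle control. Mortality, morbidity, clinical signs and body weight change recorded once daily for 14 days.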
# Mus musculus [12] = experiment: Subacute toxicity in ICR mouse assessed as effect on hepatic perilobular vein at 100 to 1000 mg/kg, administered once a day via oral gavage for 14 days by hematoxylin/eosin-staining based microscopic analysis; assay type: organism-based; details: in vivo, 336 h; in short: as §4
# Mus musculus [13] = experiment: Subacute toxicity in ICR mouse assessed as macroscopic pathologic findings at 100 to 1000 mg/kg, administered once a day via oral gavage for 14 days; assay type: organism-based; details: in vivo, 336 h; in short: as §1
# [14] = Half life in Beagle dog at 150 mg/kg, administered via oral gavage measured up to 24 hrs post dose by LC/MS/MS analysis; assay type: ADME, organism-based, Canis lupus familiaris; details: in vivo; in short: as §2
structure (smiles),measurement,setting,value
CCCC(=O)Nc1ccn([C@@H]2O[C@H](CO[P@@](=O)(N[C@@H](C)C(=O)OC(C)C)Oc3ccccc3)[C@@H](O)[C@@]2(C)F)c(=O)n1,Activity,Mus musculus [1],Non-Toxic
same,AUC(0-t) at 24 h,[2],248 ng·h/mL
same,Activity,Canis familiaris,Non-Toxic
same,Cmax,[3],51.3 ng/mL
same,NOAEL at 336 h,[4],> 1800 mg/kg
same,Drug metabolism,[5],Metabolite_Detected
same,Drug metabolism,Liver carboxylesterase 1,Metabolite_Detected
same,Activity,Huh-7,Non-Toxic
same,AUC(0-inf),[6],411 ng·h/mL
same,Activity,Mus musculus [7],Non-Toxic
same,Drug metabolism,[8],Metabolite_Detected
same,Activity,Mus musculus [9],Non-Toxic
same,Activity,Mus musculus [10],Non-Toxic
same,Activity,Mus musculus [11],Non-Toxic
same,Activity,Mus musculus [12],Non-Toxic
same,Activity,Mus musculus [13],Non-Toxic
same,half-life,[14],14.2 h
